Results on 14 compounds are retold here after ChEMBL document CHEMBL1135661, “Design of noncovalent inhibitors of human cathepsin L. From the 96-residue proregion to optimized tripeptides” (J Med Chem, 2002).

Peptide text beside a SMILES is read from it. * marks the point of attachment. Phenylacetyl(4-Ph) = O=C(Cc1ccc(-c2ccccc2)cc1)*

The target of one assay is Procathepsin L (Homo sapiens, UniProt P07711). The assay is described as follows: Inhibitory activity against human Cathepsin L.
The target in a further assay is Cathepsin B (Homo sapiens, UniProt P07858). The assay is described as follows: Specificity of Cathepsin B inhibition by the compound. The gist of the method:
(§1)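 Recombinant human cathepsins B and K were expressed in Pichia pastoris and stored inhibited with MMTS or HgCl2 (B at 4 °C, K at −80 °C). Both were reactivated with 2 mM DTT and E-64 titrated. Cbz-Phe-Arg-MCA was kept well below KM, at 25 °C, pH 6.0 (50 mM phosphate, 5 mM EDTA, 0.2 M NaCl, 3% DMSO). Read-out was fluorescence at 380/440 nm. Ki came from 1/vs vs [I] plots or slow-binding analysis.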

The target of the next assay is T1, Cathepsin K (Homo sapiens, UniProt P43235).
T1 sequence (P43235 whole entry): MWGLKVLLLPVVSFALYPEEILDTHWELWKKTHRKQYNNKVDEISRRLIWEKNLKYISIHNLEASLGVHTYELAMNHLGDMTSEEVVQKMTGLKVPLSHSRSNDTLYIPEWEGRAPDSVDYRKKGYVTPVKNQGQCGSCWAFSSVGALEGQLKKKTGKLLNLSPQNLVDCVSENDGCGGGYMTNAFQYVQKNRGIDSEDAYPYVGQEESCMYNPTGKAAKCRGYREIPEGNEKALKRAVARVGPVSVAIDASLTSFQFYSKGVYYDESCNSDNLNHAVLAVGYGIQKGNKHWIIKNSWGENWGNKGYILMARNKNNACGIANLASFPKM
The assay is described as follows: Specificity of Cathepsin K inhibition by the compound. A digest of the protocol:
as §1

Procathepsin L, sequence (P07711 whole entry): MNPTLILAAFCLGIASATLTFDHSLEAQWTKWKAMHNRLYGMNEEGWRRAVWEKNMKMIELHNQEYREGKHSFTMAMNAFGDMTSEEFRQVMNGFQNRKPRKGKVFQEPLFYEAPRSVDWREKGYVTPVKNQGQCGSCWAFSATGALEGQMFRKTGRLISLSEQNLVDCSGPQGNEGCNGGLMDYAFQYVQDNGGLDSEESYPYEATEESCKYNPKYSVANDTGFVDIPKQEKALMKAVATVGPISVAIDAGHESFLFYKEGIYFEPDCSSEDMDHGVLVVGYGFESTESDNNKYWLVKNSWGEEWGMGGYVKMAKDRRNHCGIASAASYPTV

In the case of `NC(=O)C[C@H](NC(=O)Cc1ccc(-c2ccccc2)cc1)C(=O)N[C@H](CCCN=C(N)N)C(=O)N[C@@H](Cc1ccccc1)C(=O)NC(Cc1ccccc1)C(N)=O` (some centres not stated), the affinity on Procathepsin L, expressed as Ki, was 38000 nM.

As to `N=C(N)NCCC[C@H](NC(=O)[C@H](CS)NC(=O)Cc1ccc(-c2ccccc2)cc1)C(=O)N[C@@H](CC1CCCCC1)C(=O)NCCc1ccccc1`, on Procathepsin L, the Ki was 160 nM.

Turning to `N=C(N)NCCC[C@H](NC(=O)[C@H](CCCN=C(N)N)NC(=O)[C@H](CS)NC(=O)Cc1ccc(-c2ccccc2)cc1)C(=O)NCCc1ccccc1`, the affinity at Procathepsin L corresponds to a Ki of 3900 nM.

For the compound `CSC[C@@H](NC(=O)Cc1ccc(-c2ccccc2)cc1)C(=O)N[C@@H](CCCN=C(N)N)C(=O)N[C@@H](CC(C)C)C(=O)NCCc1ccccc1`, the affinity on Procathepsin L, expressed as Ki, was 270 nM.

Compound `N=C(N)NCCC[C@@H](NC(=O)[C@H](CS)NC(=O)Cc1ccc(-c2ccccc2)cc1)C(=O)N[C@@H](Cc1ccccc1)C(=O)N[C@@H](Cc1ccccc1)C(N)=O` (stereo in doubt; 4) showed a Ki on Procathepsin L of 170 nM.

At Procathepsin L, `N=C(N)NCCC[C@H](NC(=O)[C@H](CS)NC(=O)Cc1ccc(-c2ccccc2)cc1)C(=O)N[C@@H](Cc1ccc(-c2ccccc2)cc1)C(=O)NCCc1ccccc1` had a Ki of 270 nM. This Ki lies about 1.6-fold higher than the previous one.

Compound `CSC[C@H](NC(=O)Cc1ccc(-c2ccccc2)cc1)C(=O)NCC(=O)N[C@@H](Cc1ccccc1)C(=O)N[C@@H](Cc1ccccc1)C(N)=O` ({Phenylacetyl(4-Ph)}-C(Me)GFF-NH2) had a Ki at Procathepsin L of 930 nM.

At Procathepsin L, `N=C(N)NCCC[C@@H](NC(=O)[C@H](CO)NC(=O)Cc1ccc(-c2ccccc2)cc1)C(=O)N[C@@H](Cc1ccccc1)C(=O)N[C@@H](Cc1ccccc1)C(N)=O` displayed a Ki of 74000 nM.

Compound `N=C(N)NCCC[C@H](NC(=O)[C@H](CS)NC(=O)Cc1ccc(-c2ccccc2)cc1)C(=O)N[C@@H](Cc1ccc2ccccc2c1)C(=O)NCCc1ccccc1` yielded a Ki on Procathepsin L of 160 nM. This Ki lies about 460-fold lower than the previous one.

For `N=C(N)NCCC[C@H](NC(=O)[C@H](CS)NC(=O)Cc1ccc(-c2ccccc2)cc1)C(=O)N[C@@H](Cc1c[nH]c2ccccc12)C(=O)NCCc1ccccc1`, the Ki on Cathepsin B came to 0.56 µM; at Cathepsin K it was 1000 nM; at Procathepsin L, 67 nM.

In the case of `N=C(N)NCCC[C@H](NC(=O)[C@H](CS)NC(=O)Cc1ccc(-c2ccccc2)cc1)C(=O)N[C@@H](Cc1ccc(O)cc1)C(=O)NCCc1ccccc1`, the Ki at Cathepsin B came to 15 µM; at Cathepsin K, 2900 nM.

At Procathepsin L, `CSCC[C@H](NC(=O)[C@H](CCCN=C(N)N)NC(=O)[C@@H](CSC)NC(=O)Cc1ccc(-c2ccccc2)cc1)C(=O)NCCc1ccccc1` displayed a Ki of 240 nM. This counts as sub-micromolar.

For the compound `CC[C@H](NC(=O)[C@H](CCCN=C(N)N)NC(=O)[C@H](CS)NC(=O)Cc1ccc(-c2ccccc2)cc1)C(=O)NCCc1ccccc1`, affinity at Procathepsin L was put at a Ki of 210 nM. This Ki and that of the compound before are within 1.5-fold of each other.

Compound `CSCC[C@H](NC(C)=O)C(=O)N[C@@H](CC(N)=O)C(=O)NCC(=O)N[C@@H](Cc1ccccc1)C(=O)N[C@@H](CCC(N)=O)C(N)=O` (Ac-MNGFQ-NH2) registered a Ki on Procathepsin L greater than 100000 nM.

A word on the Ki: it is the dissociation constant of the complex between target and ligand, obtained from inhibition or displacement. Low values mean higher affinity, high ones lower affinity.
